Test results taken from ChEMBL document CHEMBL5303300, “EUbOPEN Chemogenomics Library - Multiplex” (2023).
Values joined by “and” are separate entries in the source; they are usually repeats but may differ in a detail not shown here. Equal values may be shown once.

Test system: HEK-293T
Experiment: Multiplex assay against HEK293T
Format: toxicity, cell-based
Conditions: human, number of replicates 2
Summary of the method: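 Live cells were stained at seeding with Hoechst33342, BioTracker Green Microtubule Cytoskeleton Dye, MitoTracker Red and Annexin V Alexa Fluor 680, then imaged on a CQ1 microscope at 37°C and 5% CO2 after compound addition. CellPathfinder machine-learning gating split cells into Hoechst high-intensity objects or normal cells. Normal cells were split into healthy, pyknosed or fragmented nuclei, and pyknosed cells into mitotic or apoptotic. Tubulin, mitochondrial-mass and membrane-permeability phenotypes are per cents of healthy-nucleus cells.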

[1] = 12 h, 1 µM, compound concentration 1 uM
[2] = 12 h, 10 µM, compound concentration 10 uM
[3] = 24 h, 1 µM, compound concentration 1 uM
[4] = 24 h, 10 µM, compound concentration 10 uM
[5] = 48 h, 1 µM, compound concentration 1 uM
[6] = 48 h, 10 µM, compound concentration 10 uM

In the case of `O=C1Nc2ccc(C(=O)c3ccco3)cc2C1=Cc1cc(Cl)c(O)c(Cl)c1` [GW406108X], the “Population Apoptotic (%)” value [1] is reported as 52% and 54%, the “Population Fragmented Nuclei (%)” value [1] is reported as 4% and 3% and the “Population Healthy Nuclei (%)” value [1] is reported as 83% and 81%. For the same compound, the “Population Hoechst High Intensity Objects (%)” value [1] was 9%, the “Population Membrane Permeable-Phenotype (%)” value [1] was 2% and 1% and the “Population Mitochondria Different-Phenotype (%)” value [1] was 18% and 17%. For the same compound, the “Population Mitotic Cells (%)” value [1] was 47% and 45%, the “Population Normal (%)” value [1] was 90% and the “Population Pyknosed Nuclei (%)” value [1] was 11% and 14%. For the same compound, the “Population Tubulin-Different-Phenotype (%)” value [1] was 49% and 42%, the “Total Cell Count” value [1] was 695 and 619 and the “Population Apoptotic (%)” value [2] was 53% and 61%. For the same compound, the “Population Fragmented Nuclei (%)” value [2] was 4% and 3%, the “Population Healthy Nuclei (%)” value [2] was 82% and 85% and the “Population Hoechst High Intensity Objects (%)” value [2] was 7% and 9%. The “Population Membrane Permeable-Phenotype (%)” value [2] was 2% and 1%, the “Population Mitochondria Different-Phenotype (%)” value [2] was 19% and the “Population Mitotic Cells (%)” value [2] was 46% and 38%. For the same compound, the “Population Normal (%)” value [2] was 92% and 90%, the “Population Pyknosed Nuclei (%)” value [2] was 13% and 10% and the “Population Tubulin-Different-Phenotype (%)” value [2] was 67%. The “Total Cell Count” value [2] was 686 and 661, the “Population Apoptotic (%)” value [3] was 55% and 53% and the “Population Fragmented Nuclei (%)” value [3] was 7%. For the same compound, the “Population Healthy Nuclei (%)” value [3] was 85% and 82%, the “Population Hoechst High Intensity Objects (%)” value [3] was 9% and the “Population Membrane Permeable-Phenotype (%)” value [3] was 2% and 1%. For the same compound, the “Population Mitochondria Different-Phenotype (%)” value [3] was 4% and 5%, the “Population Mitotic Cells (%)” value [3] was 44% and 46% and the “Population Normal (%)” value [3] was 90%. For the same compound, the “Population Pyknosed Nuclei (%)” value [3] was 7% and 9%, the “Population Tubulin-Different-Phenotype (%)” value [3] was 26% and 25% and the “Total Cell Count” value [3] was 1089 and 967. The “Population Apoptotic (%)” value [4] was 46% and 59%, the “Population Fragmented Nuclei (%)” value [4] was 7% and 6% and the “Population Healthy Nuclei (%)” value [4] was 85% and 81%. For the same compound, the “Population Hoechst High Intensity Objects (%)” value [4] was 11% and 13%, the “Population Membrane Permeable-Phenotype (%)” value [4] was 3% and 2% and the “Population Mitochondria Different-Phenotype (%)” value [4] was 10% and 15%. The “Population Mitotic Cells (%)” value [4] was 53% and 40%, the “Population Normal (%)” value [4] was 88% and 86% and the “Population Pyknosed Nuclei (%)” value [4] was 7% and 11%. For the same compound, the “Population Tubulin-Different-Phenotype (%)” value [4] was 53%, the “Total Cell Count” value [4] was 904 and 698 and the “Population Apoptotic (%)” value [5] was 9% and 25%. The “Population Fragmented Nuclei (%)” value [5] was 15% and 13%, the “Population Healthy Nuclei (%)” value [5] was 81% and 82% and the “Population Hoechst High Intensity Objects (%)” value [5] was 10% and 11%. For the same compound, the “Population Membrane Permeable-Phenotype (%)” value [5] was 5% and 2%, the “Population Mitochondria Different-Phenotype (%)” value [5] was 0% and the “Population Mitotic Cells (%)” value [5] was 90% and 74%. The “Population Normal (%)” value [5] was 89% and 88%, the “Population Pyknosed Nuclei (%)” value [5] was 2% and 3% and the “Population Tubulin-Different-Phenotype (%)” value [5] was 13% and 12%. For the same compound, the “Total Cell Count” value [5] was 2778 and 2175, the “Population Apoptotic (%)” value [6] was 34% and 50% and the “Population Fragmented Nuclei (%)” value [6] was 18% and 14%. The “Population Healthy Nuclei (%)” value [6] was 78% and 80%, the “Population Hoechst High Intensity Objects (%)” value [6] was 15% and 20% and the “Population Membrane Permeable-Phenotype (%)” value [6] was 4% and 1%. The “Population Mitochondria Different-Phenotype (%)” value [6] was 1% and 3%, the “Population Mitotic Cells (%)” value [6] was 65% and 50% and the “Population Normal (%)” value [6] was 84% and 79%. The “Population Pyknosed Nuclei (%)” value [6] was 3% and 5%, the “Population Tubulin-Different-Phenotype (%)” value [6] was 22% and 30% and the “Total Cell Count” value [6] was 1684 and 1056.

For `CC(C)N1CCN(Cc2cnc(-c3cc(-c4cccc5[nH]ccc45)cc4[nH]ncc34)o2)CC1` [NEMIRALISIB], the “Population Apoptotic (%)” value [1] was 45% and 59%, the “Population Fragmented Nuclei (%)” value [1] was 5% and 3% and the “Population Healthy Nuclei (%)” value [1] was 77% and 74%. For the same compound, the “Population Hoechst High Intensity Objects (%)” value [1] was 12% and 13%, the “Population Membrane Permeable-Phenotype (%)” value [1] was 4% and 2% and the “Population Mitochondria Different-Phenotype (%)” value [1] was 18% and 22%. For the same compound, the “Population Mitotic Cells (%)” value [1] was 54% and 40%, the “Population Normal (%)” value [1] was 87% and 86% and the “Population Pyknosed Nuclei (%)” value [1] was 16% and 21%. For the same compound, the “Population Tubulin-Different-Phenotype (%)” value [1] was 69% and 70%, the “Total Cell Count” value [1] was 748 and 665 and the “Population Apoptotic (%)” value [2] was 62% and 64%. For the same compound, the “Population Fragmented Nuclei (%)” value [2] was 2% and 3%, the “Population Healthy Nuclei (%)” value [2] was 87% and 84% and the “Population Hoechst High Intensity Objects (%)” value [2] was 11% and 7%. The “Population Membrane Permeable-Phenotype (%)” value [2] was 5% and 3%, the “Population Mitochondria Different-Phenotype (%)” value [2] was 46% and 61% and the “Population Mitotic Cells (%)” value [2] was 37% and 35%. For the same compound, the “Population Normal (%)” value [2] was 88% and 92%, the “Population Pyknosed Nuclei (%)” value [2] was 9% and 12% and the “Population Tubulin-Different-Phenotype (%)” value [2] was 98%. The “Total Cell Count” value [2] was 425 and 404, the “Population Apoptotic (%)” value [3] was 52% and 61% and the “Population Fragmented Nuclei (%)” value [3] was 10% and 6%. For the same compound, the “Population Healthy Nuclei (%)” value [3] was 75% and 74%, the “Population Hoechst High Intensity Objects (%)” value [3] was 9% and 11% and the “Population Membrane Permeable-Phenotype (%)” value [3] was 2%. For the same compound, the “Population Mitochondria Different-Phenotype (%)” value [3] was 7% and 8%, the “Population Mitotic Cells (%)” value [3] was 47% and 38% and the “Population Normal (%)” value [3] was 90% and 88%. The “Population Pyknosed Nuclei (%)” value [3] was 13% and 19%, the “Population Tubulin-Different-Phenotype (%)” value [3] was 40% and 42% and the “Total Cell Count” value [3] was 1140 and 951. For the same compound, the “Population Apoptotic (%)” value [4] was 50% and 57%, the “Population Fragmented Nuclei (%)” value [4] was 3% and the “Population Healthy Nuclei (%)” value [4] was 85% and 78%. The “Population Hoechst High Intensity Objects (%)” value [4] was 18% and 14%, the “Population Membrane Permeable-Phenotype (%)” value [4] was 3% and the “Population Mitochondria Different-Phenotype (%)” value [4] was 39% and 57%. For the same compound, the “Population Mitotic Cells (%)” value [4] was 50% and 42%, the “Population Normal (%)” value [4] was 81% and 85% and the “Population Pyknosed Nuclei (%)” value [4] was 11% and 17%. The “Population Tubulin-Different-Phenotype (%)” value [4] was 94% and 96%, the “Total Cell Count” value [4] was 468 and 473 and the “Population Apoptotic (%)” value [5] was 21% and 33%. The “Population Fragmented Nuclei (%)” value [5] was 17% and 10%, the “Population Healthy Nuclei (%)” value [5] was 78% and 84% and the “Population Hoechst High Intensity Objects (%)” value [5] was 10%. The “Population Membrane Permeable-Phenotype (%)” value [5] was 6% and 2%, the “Population Mitochondria Different-Phenotype (%)” value [5] was 0% and 1% and the “Population Mitotic Cells (%)” value [5] was 78% and 66%. For the same compound, the “Population Normal (%)” value [5] was 89%, the “Population Pyknosed Nuclei (%)” value [5] was 4% and the “Population Tubulin-Different-Phenotype (%)” value [5] was 19%. For the same compound, the “Total Cell Count” value [5] was 2776 and 2131, the “Population Apoptotic (%)” value [6] was 51% and 60% and the “Population Fragmented Nuclei (%)” value [6] was 8% and 7%. For the same compound, the “Population Healthy Nuclei (%)” value [6] was 84% and 85%, the “Population Hoechst High Intensity Objects (%)” value [6] was 11% and 15% and the “Population Membrane Permeable-Phenotype (%)” value [6] was 6% and 7%. The “Population Mitochondria Different-Phenotype (%)” value [6] was 28% and 18%, the “Population Mitotic Cells (%)” value [6] was 48% and 40% and the “Population Normal (%)” value [6] was 88% and 84%. For the same compound, the “Population Pyknosed Nuclei (%)” value [6] was 6% and 7%, the “Population Tubulin-Different-Phenotype (%)” value [6] was 86% and 80% and the “Total Cell Count” value [6] was 815 and 665.
